From ChEMBL document CHEMBL1134301, “[1,2,4]Triazino[4,3-a]benzimidazole acetic acid derivatives: a new class of selective aldose reductase inhibitors” (J Med Chem, 2001)
One block for each compound: values may come before it.

Legend:
[1] = biological target: Aldo-keto reductase family 1 member B1 (Rattus norvegicus, UniProt P07943); experiment: Inhibitory concentration to aldose reductase (ALR-2) obtained from rat lens
[2] = organism: Rattus norvegicus; experiment: Effect of the treatment on day 21 with ophthalmic solution (3%) on development of nuclear cataract in severely galactosemic rats; assay type: functional
How it was run: (§1)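 Sprague Dawley albino rats (45-55 g), 15 per group of equal average body weight, fed 50% D-galactose diet with ad libitum food and water. Eyedrops given four times daily in the precorneal region, starting 1 day before the switch to galactose chow. Vehicle controls were run on galactose and on normal diet. Lenses were checked by slit-lamp after 1% atropine mydriasis, and animals with nuclear cataract (central white opacity) were counted.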

[3] = organism: Rattus norvegicus; experiment: Effect of the treatment on day 16 with ophthalmic solution (3%)on development of nuclear cataract in severely galactosemic rats; assay type: functional; how it was run: as §1
[4] = organism: Rattus norvegicus; experiment: Effect of the treatment on day 14 with ophthalmic solution (3%)on development of nuclear cataract in severely galactosemic rats; assay type: functional; how it was run: as §1
[5] = organism: Rattus norvegicus; experiment: Effect of the treatment on day 11 with ophthalmic solution (3%)on development of nuclear cataract in severely galactosemic rats; assay type: functional; how it was run: as §1
[6] = organism: Rattus norvegicus; experiment: Effect of the treatment on day 18 with ophthalmic solution (3%)on development of nuclear cataract in severely galactosemic rats; assay type: functional; how it was run: as §1
[7] = organism: Rattus norvegicus; experiment: Effect of the treatment on day 13 with ophthalmic solution (3%)on development of nuclear cataract in severely galactosemic rats; assay type: functional; how it was run: as §1
[8] = organism: Rattus norvegicus; experiment: Effect of the treatment on day 19 with ophthalmic solution (3%)on development of nuclear cataract in severely galactosemic rats; assay type: functional; how it was run: as §1
[9] = organism: Rattus norvegicus; experiment: Effect of the treatment on day 12 with ophthalmic solution (3%)on development of nuclear cataract in severely galactosemic rats; assay type: functional; how it was run: as §1
[10] = organism: Rattus norvegicus; experiment: Effect of the treatment on day 17 with ophthalmic solution (3%)on development of nuclear cataract in severely galactosemic rats; assay type: functional; how it was run: as §1
[11] = organism: Rattus norvegicus; experiment: Effect of the treatment on day 15 with ophthalmic solution (3%)on development of nuclear cataract in severely galactosemic rats; assay type: functional; how it was run: as §1
[12] = organism: Rattus norvegicus; experiment: Effect of the treatment on day 20 with ophthalmic solution (3%)on development of nuclear cataract in severely galactosemic rats; assay type: functional; how it was run: as §1
[13] = organism: Rattus norvegicus; experiment: Effect of the treatment on day 11 with ophthalmic solution (1%)on development of nuclear cataract in severely galactosemic rats; assay type: functional; how it was run: as §1
[14] = organism: Rattus norvegicus; experiment: Effect of the treatment on day 17 with ophthalmic solution (1%)on development of nuclear cataract in severely galactosemic rats; assay type: functional; how it was run: as §1
[15] = organism: Rattus norvegicus; experiment: Effect of the treatment on day 15 with ophthalmic solution (1%)on development of nuclear cataract in severely galactosemic rats; assay type: functional; how it was run: as §1
[16] = organism: Rattus norvegicus; experiment: Effect of the treatment on day 13 with ophthalmic solution (1%)on development of nuclear cataract in severely galactosemic rats; assay type: functional; how it was run: as §1
[17] = organism: Rattus norvegicus; experiment: Effect of the treatment on day 12 with ophthalmic solution (1%)on development of nuclear cataract in severely galactosemic rats; assay type: functional; how it was run: as §1
[18] = organism: Rattus norvegicus; experiment: Effect of the treatment on day 16 with ophthalmic solution (1%)on development of nuclear cataract in severely galactosemic rats; assay type: functional; how it was run: as §1
[19] = organism: Rattus norvegicus; experiment: Effect of the treatment on day 19 with ophthalmic solution (1%)on development of nuclear cataract in severely galactosemic rats; assay type: functional; how it was run: as §1
[20] = organism: Rattus norvegicus; experiment: Effect of the treatment on day 20 with ophthalmic solution (1%)on development of nuclear cataract in severely galactosemic rats; assay type: functional; how it was run: as §1
[21] = organism: Rattus norvegicus; experiment: Effect of the treatment on day 21 with ophthalmic solution (1%) on development of nuclear cataract in severely galactosemic rats; assay type: functional; how it was run: as §1
[22] = organism: Rattus norvegicus; experiment: Effect of the treatment on day 18 with ophthalmic solution (1%)on development of nuclear cataract in severely galactosemic rats; assay type: functional; how it was run: as §1
[23] = organism: Rattus norvegicus; experiment: Effect of the treatment on day 14 with ophthalmic solution (1%)on development of nuclear cataract in severely galactosemic rats; assay type: functional; how it was run: as §1

- IC50 [1]: 4.42 µM
Compound: O=C(O)Cn1nc2n(Cc3ccc(F)c(F)c3)c3ccccc3n2c(=O)c1=O

- IC50 [1]: 10 µM
Compound: O=C(O)CN/N=c1\n(Cc2ccc(Cl)cc2)c2ccccc2n1C(=O)C(=O)O

- IC50 [1]: 44.5 µM
Compound: COc1ccc(Cn2/c(=N\NCC(=O)O)n(C(=O)C(=O)O)c3ccccc32)cc1

- IC50 [1]: 12.5 µM
Compound: O=C(O)CN/N=c1\n(Cc2ccc(Br)cc2F)c2ccccc2n1C(=O)C(=O)O

- IC50 [1]: 109 µM
Compound: Cn1/c(=N\NCC(=O)O)n(C(=O)C(=O)O)c2ccccc21

- IC50 [1]: 4.5 µM
Compound: O=C(O)CN/N=c1\n(Cc2ccccc2)c2ccccc2n1C(=O)C(=O)O

- IC50 [1]: 4.58 µM
Compound: O=C(O)Cn1nc2n(Cc3ccc(F)cc3)c3ccccc3n2c(=O)c1=O

- IC50 [1]: 37.2 µM
Compound: CCCn1c2ccccc2n2c(=O)c(=O)n(CC(=O)O)nc12

- IC50 [1]: 4.47 µM
Compound: O=C(O)Cn1nc2n(Cc3ccc(Br)cc3F)c3ccccc3n2c(=O)c1=O

- IC50 [1]: 2.63 µM
Compound: O=C(O)CN/N=c1\n(Cc2ccc(C(F)(F)F)cc2)c2ccccc2n1C(=O)C(=O)O

- IC50 [1]: 13.3 µM
Compound: Cc1ccc(Cn2c3ccccc3n3c(=O)c(=O)n(CC(=O)O)nc23)cc1

- IC50 [1]: 35.9 µM
Compound: O=C(O)Cc1nnc2nc3ccccc3n2c1O

- IC50 [1]: 23.9 µM
Compound: O=C(O)Cn1nc2n(Cc3ccc(C(F)(F)F)cc3)c3ccccc3n2c(=O)c1=O

Compound: CC(C)OC(=O)Cn1nc2n(Cc3ccccc3)c3ccccc3n2c(=O)c1=O
- Nuclear cataract [2]: 40%
- Nuclear cataract [3]: 10%
- Nuclear cataract [4]: 10%
- Nuclear cataract [5]: 0%
- Nuclear cataract [6]: 40%
- Nuclear cataract [7]: 10%
- Nuclear cataract [8]: 40%
- Nuclear cataract [9]: 10%
- Nuclear cataract [10]: 10%
- Nuclear cataract [11]: 10%
- Nuclear cataract [12]: 40%

- IC50 [1]: 17 µM
Compound: Cn1c2ccccc2n2c(=O)c(CC(=O)O)nnc12

- IC50 [1]: 4.15 µM
Compound: O=C(O)Cn1nc2n(Cc3ccc(Cl)cc3)c3ccccc3n2c(=O)c1=O

- IC50 [1]: 9.72 µM
Compound: O=C(O)CN/N=c1\n(Cc2ccc(F)c(F)c2)c2ccccc2n1C(=O)C(=O)O

- IC50 [1]: 42.6 µM
Compound: COc1ccc(Cn2c3ccccc3n3c(=O)c(=O)n(CC(=O)O)nc23)cc1

- IC50 [1]: 236 µM
Compound: O=C(O)CN/N=c1\n(CC(=O)O)c2ccccc2n1C(=O)C(=O)O

- IC50 [1]: 0.36 µM
Compound: O=C(O)Cn1nc2n(Cc3ccccc3)c3ccccc3n2c(=O)c1=O
- Nuclear cataract [2]: 50%
- Nuclear cataract [3]: 10%
- Nuclear cataract [4]: 10%
- Nuclear cataract [5]: 0%
- Nuclear cataract [6]: 40%
- Nuclear cataract [7]: 0%
- Nuclear cataract [8]: 40%
- Nuclear cataract [9]: 0%
- Nuclear cataract [10]: 10%
- Nuclear cataract [11]: 10%
- Nuclear cataract [12]: 50%

- IC50 [1]: 14.8 µM
Compound: O=C(O)CN/N=c1\n(Cc2ccc(F)cc2)c2ccccc2n1C(=O)C(=O)O

- IC50 [1]: 24.8 µM
Compound: Cn1c2ccccc2n2c(=O)c(=O)n(CC(=O)O)nc12

- IC50 [1]: 13.5 µM
Compound: O=C(O)Cn1nc2n(CC(=O)O)c3ccccc3n2c(=O)c1=O

- IC50 [1]: 5.44 µM
Compound: O=C(O)Cc1nnc2n(Cc3ccccc3)c3ccccc3n2c1=O

- IC50 [1]: 45.9 µM
Compound: Cc1ccc(Cn2/c(=N\NCC(=O)O)n(C(=O)C(=O)O)c3ccccc32)cc1

- IC50 [1]: 46.5 µM
Compound: CCCn1/c(=N\NCC(=O)O)n(C(=O)C(=O)O)c2ccccc21

- IC50 [1]: 0.05 µM
Compound: COc1ccc2c(C(=S)N(C)CC(=O)O)cccc2c1C(F)(F)F [TOLRESTAT]
- Nuclear cataract [13]: 0%
- Nuclear cataract [14]: 32%
- Nuclear cataract [2]: 0%
- Nuclear cataract [3]: 0%
- Nuclear cataract [4]: 0%
- Nuclear cataract [5]: 0%
- Nuclear cataract [6]: 0%
- Nuclear cataract [15]: 32%
- Nuclear cataract [7]: 0%
- Nuclear cataract [8]: 0%
- Nuclear cataract [16]: 0%
- Nuclear cataract [17]: 0%
- Nuclear cataract [9]: 0%
- Nuclear cataract [18]: 32%
- Nuclear cataract [10]: 0%
- Nuclear cataract [11]: 0%
- Nuclear cataract [19]: 43%
- Nuclear cataract [20]: 47%
- Nuclear cataract [21]: 47%
- Nuclear cataract [22]: 43%
- Nuclear cataract [12]: 0%
- Nuclear cataract [23]: 23%
